Compound activity as filed in PubChem BioAssay.
OX1R antag-1 – antagonists of human orexin 1 receptor (OX1R) | O43613 | OX1R-expressing cells, FRET antagonist read-out | inhibition, % at 6.6 µM | 330,000 tested, 1.8% active; in the data active = inhibition mostly above about 38%, no sharp cut-off; inactive = mostly below about 40%;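 also: 0% = agonist challenge alone and 100% = reference antagonist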
Target sequence (O43613 whole entry, looked up): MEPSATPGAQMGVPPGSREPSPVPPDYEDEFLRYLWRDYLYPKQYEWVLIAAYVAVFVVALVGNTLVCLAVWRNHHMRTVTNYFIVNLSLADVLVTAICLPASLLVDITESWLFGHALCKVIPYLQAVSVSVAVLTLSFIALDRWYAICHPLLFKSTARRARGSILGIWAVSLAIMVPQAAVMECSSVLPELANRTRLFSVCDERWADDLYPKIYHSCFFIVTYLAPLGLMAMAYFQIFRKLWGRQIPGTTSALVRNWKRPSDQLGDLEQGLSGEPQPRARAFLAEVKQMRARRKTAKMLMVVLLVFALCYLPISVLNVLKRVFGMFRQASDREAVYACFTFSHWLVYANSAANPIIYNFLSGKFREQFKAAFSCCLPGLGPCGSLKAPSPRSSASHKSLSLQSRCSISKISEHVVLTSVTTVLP
CHO parental Ca – counter-screen: ATP calcium response change in parental CHO cells | AID 463079 | parental CHO-K1, ATP-induced calcium, Fluo-8 fluorescence | 330,000 tested, 0.63% active | inhibition, % at 5.6 µM;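 active = inhibition above that plate's mean sample inhibition plus 3 SD, cut at about 26% in these data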;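 also: 0% = ATP-challenged DMSO wells and 100% = DMSO wells without ATP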
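Assay system – parental CHO cells · Reagent – ATP stimulus · Detection – intracellular calcium via Fluo-8 no-wash fluorescent dye · Evaluation – percent inhibition of ATP-evoked calcium rise, normalized to controls · Controls – ATP wells versus no-ATP DMSO wells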
zfTRPN1 agonist – activates the zebrafish TRPN1 channel; HEK293 zebrafish TRPN1-YFP, Fluo-8 calcium fluorescence; 100% = response to 87 µM carbachol; activation, % at 3 µM; AID 1424; 220,000 tested, 0.18% active;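 active = activation above its plate's cutoff, the mean activation of test wells on that plate plus 3 SD, cut at about 19% in these data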;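 also: 0% = DMSO alone and 100% = 87 µM carbachol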
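Control set: carbachol 87 µM as high control, DMSO as low control; system: HEK293 stable line with zebrafish TRPN1-YFP; read-out: % activation versus carbachol response; detection: intracellular calcium fluorescence with Fluo-8; doses: single test compound dose, 3 µM nominal, 0.3% DMSO; schedule: dye 1 h 37 °C plus 30 min RT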
OX1R antag-2 – human HCRTR1 antagonism; O43613; CHO/OX1R cells, Fluo-8 calcium fluorescence, orexin A; inhibition, % at 5 µM; 330,000 tested, 0.43% active; AID 434989;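 active = inhibition above its plate's threshold, mean inhibition of all tested compounds on the plate plus 3 SD, cut at about 37% in these data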;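 also: 0% = orexin A challenge wells and 100% = SB-334867-A antagonist wells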
TRPML3 ag – activates the human TRPML3 channel; HEK293 TRPML3-YFP, Fluo-8 calcium fluorescence; 100% = the carbachol control signal; activation, % at 3 µM; 220,000 tested, 0.29% active; AID 1448;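 active = activation above its plate's cutoff, the mean activation of the plate's test wells plus 3 SD, cut at about 12% in these data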;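 also: 0% = DMSO only wells and 100% = carbachol wells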
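Test system: TRPML3-YFP stable HEK293 cells. Doses: single point at 3 µM. Incubation: dye loading 1 h 37 °C then 30 min ambient, 125 s read. Signal: Fluo-8 calcium dye fluorescence, ex 470-495, em 515-575 nm. Measure: percent activation from peak-to-basal fluorescence ratio, scaled between DMSO and carbachol.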
OX1R HTRF confirm – confirmation of human orexin 1 receptor antagonists, HTRF format. 1,800 tested, 49% active. inhibition, % at 6.6 µM. shares compounds with OX1R antag-1. OX1R-expressing cells, HTRF antagonist assay; in the data active = inhibition above about 55%;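 also: CHO cells expressing OX1R stimulated with orexin A at about EC80; 0% = agonist challenge alone and 100% = reference antagonist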
CHO-K1 HTRF cnt – signal in parental CHO-K1 cells, OX1R antagonist counter-screen; AID 493232; inhibition, % at 6.6 µM; HTRF counterscreen; 1,800 tested, 48% active; shares compounds with OX1R antag-1; in the data active = inhibition above about 17%;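 also: 0% = agonist challenge with vehicle and 100% = vehicle alone without agonist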
* hit, by the source's call; x = no result given; ! = repeats disagree. Shown are actives, neighbours in structure and some others; about 2.5% of the full set was active somewhere.

SMILES | OX1R antag-1 | CHO parental Ca | zfTRPN1 agonist | OX1R antag-2 | TRPML3 ag | OX1R HTRF confirm | CHO-K1 HTRF cnt
Cc1ccc(S(=O)(=O)N2CCCCC2C(=O)Nc2nncs2)cc1 (stereo not given) | 4 | -17 | 0 | -13 | 0 | x | x
CCCS(=O)(=O)N1CCC(C(=O)Oc2ccc(OC)cc2)CC1 | 6 | 0 | x | -7 | x | x | x
COC(=O)c1cc(C(=O)OCC(=O)N(C)C2CCS(=O)(=O)C2)cc([N+](=O)[O-])c1 (stereo not given) | 120* | -12 | 2 | -8 | 0 | 88* | 70*
COCCCNC(=O)CN(c1cc(Cl)ccc1OC)S(=O)(=O)c1ccc(C)c([N+](=O)[O-])c1 | 79* | -26 | 2 | 9 | 1 | 59* | 6
O=C(O)C1CCCCN1C(=O)c1cc2c(s1)CCCCC2 (stereo not given) | 7 | -12 | x | -21 | x | x | x
COCc1cc(C)nc(OCC(=O)N/N=C/c2ccc(OC)c(OC)c2)c1C#N | 15 | -5 | -1 | -15 | 0 | x | x
Cc1cc(Br)ccc1NC(=O)CN(C)C(=O)c1cc(S(=O)(=O)N(C)C)ccc1N1CCCC1 | -10 | -26 | x | -35 | x | x | x
CC1CN(S(=O)(=O)c2cccc(C(=O)OC(C)C(=O)NC3CCCCC3C)c2)CC(C)O1 (stereo not given) | 11 | -11 | x | -16 | x | x | x
COc1cc(OC)c(NC(=O)CNC(=O)Cn2ccc3ccccc3c2=O)cc1Cl | x | 0 | x | 3 | x | x | x
O=C(CCN1C(=O)c2cccc3cccc(c23)C1=O)N1CCOCC1 | 80* | 3 | 2 | -13 | 0 | 45 | 64*
CCOc1ccccc1NC(=O)CS(=O)(=O)c1cn(CC(=O)N2CCOCC2)c2ccccc12 | 20 | -13 | x | -24 | x | x | x
COc1cc2sc3ccc(-c4ccc(N(C)C)nc4)cc3c(=O)c2cc1OC | 80* | -18 | x | -6 | x | 65* | 17
O=C1C(Cl)=C(N2CCC(C(=O)O)CC2)C(=O)c2ccccc21 | 101* | -15 | 0 | -7 | 0 | 52 | 64*
CC/C(C)=N/NC(=O)c1[nH]c2ccc(C)cc2c1-c1ccccc1 | 93* | -21 | 0 | -27 | 0 | 16 | 0
O=S(=O)(NCc1csc(-c2cccnc2)n1)c1ccc(F)cc1 | 18 | -5 | x | -14 | x | x | x
COc1ccccc1/C=C/C(=O)NCC(=O)N/N=C(\CCC(=O)O)c1ccccc1 | 13 | 1 | -2 | -10 | 0 | x | x
COc1cc(S(=O)(=O)N2CCN(C)CC2)ccc1Cl | 4 | -10 | -1 | -17 | 0 | x | x
Nc1c(Cl)ncnc1N/N=C/c1ccnc2ccccc12 | 52 | -17 | 1 | -29 | 0 | x | x
O=C(CN1C(=O)S/C(=C/c2cccs2)C1=O)N1CCOCC1 | 86* | -10 | 0 | 1 | 0 | 51 | 29*
COc1cc(Cl)c(NS(=O)(=O)c2cc3[nH]c(=O)c(=O)[nH]c3cc2C)c(OC)c1 | 10 | -12 | x | -14 | x | x | x
O=C(NCCCN1CCOCC1)c1ccc(Cl)cc1[N+](=O)[O-] | 106* | -6 | 1 | -19 | 0 | 36 | 7
CCOn1c(=O)c(-c2ccc(OC)cc2)[n+]([O-])c2ccccc21 | 121* | -19 | -1 | -15 | -1 | 35 | 38*
CCOC(=O)NN1C(=O)c2ccccc2NC1c1cccs1 (stereo not given) | 2 | 0 | x | -6 | x | x | x
CN(CC(=O)Nc1ccccc1C(F)(F)F)C(=O)CSc1nnc(N)s1 | 5 | -13 | x | -20 | x | x | x
Nc1ccnc(=O)[nH]1 | 16 | 1 | x | 0 | x | x | x
SMILES | OX1R antag-1 | CHO parental Ca | zfTRPN1 agonist | OX1R antag-2 | TRPML3 ag | OX1R HTRF confirm | CHO-K1 HTRF cnt
CN1CCN(C2=C(NS(=O)(=O)c3cccs3)C(=O)c3ccccc3C2=O)CC1 | 132* | -4 | 1 | -11 | 0 | 62* | 99*
CNC(=O)c1cc2c(=O)n3cc(C)ccc3nc2n(C(C)C)c1=N | 145* | 7 | 1 | -21 | 1 | 52 | 71*
N#C/C(=C\c1ccc(Sc2ccccc2)o1)c1nc2ccccc2[nH]1 | 53 | 0 | 0 | -11 | 2 | x | x
CC(OC(=O)Cn1[nH]c(=O)c2ccccc2c1=O)C(=O)Nc1ccc(Cl)cn1 (stereo not given) | 8 | -22 | x | -26 | x | x | x
O=C(CCS(=O)(=O)c1cccc2nonc12)N1CCOCC1 | 99* | -8 | 1 | -3 | 1 | 36 | 69*
O=C1C(NS(=O)(=O)c2ccc(Cl)cc2)=C(N2CCCCC2)C(=O)c2ccccc21 | 111* | -38 | 0 | -29 | 0 | 41 | 41*
Cc1sc2nc3n(c(=O)c2c1C)CCCCC3 | 8 | -14 | -1 | -10 | 1 | x | x
O=[N+]([O-])c1c(NCCO)cc(N2CCCCC2)c2nonc12 | 90* | -6 | -1 | -11 | 0 | 52 | 39*
O=C(CNC(=O)c1ccc(Br)o1)Nc1cccc(S(=O)(=O)N2CCOCC2)c1 | 7 | -10 | x | -14 | x | x | x
CCOC(=O)c1c(C)oc2c1c(C(c1cccnc1)N1CCCCC1)c(O)c1ccccc12 (stereo not given) | 95* | -27 | -1 | -9 | 1 | 17 | 6
CCOCCCNc1nc2nc3ccc(C)cn3c(=O)c2cc1C(=O)NCC1CCCO1 (stereo not given) | 112* | 11 | 1 | -9 | 0 | 44 | 78*
CN(CC(=O)Nc1cccc(F)c1)C(=O)c1csc2c1CCCC2 | 27 | -14 | x | -14 | x | x | x
O=[N+]([O-])c1cccc(-c2ccc3nnc(SCc4ccccn4)n3n2)c1 | 77* | -11 | 0 | -18 | 0 | 45 | 36*
Cc1nc([N+](=O)[O-])cn1CC(=O)c1ccccc1 | 21 | 2 | 3 | -6 | 1 | x | x
O=C1NC(C(=O)O)=CC(c2ccc([N+](=O)[O-])cc2)N1 (stereo not given) | 104* | -2 | 0 | 4 | 0 | 48 | 78*
C=CC[C@@H](Cc1ccc(F)cc1)C(=O)OC[C@@H]1CCCN1C(=O)[C@H](CC=C)CC(=O)NCCO | 12 | -27 | x | -8 | x | x | x
C=CCn1c(=O)/c(=C2/Sc3cc(OC)ccc3N2C)s/c1=C1\C(=O)N(CC)C(=S)N1C | 7 | -29 | 0 | -27 | 1 | x | x
O=C1c2cc(S(=O)(=O)NCCO)ccc2-c2ccc(S(=O)(=O)NCCO)cc21 | 79* | 1 | 0 | -3 | 1 | 61* | 64*
O=C(c1cc([N+](=O)[O-])cc([N+](=O)[O-])c1)N1CCOCC1 | 111* | 3 | 0 | -2 | 1 | 51 | 78*
COc1ccc(Cl)cc1NC(=O)CN(C)C(=O)c1ccc2c(c1)CC(c1ccccc1)OC2=O (stereo not given) | -4 | -11 | x | -4 | x | x | x
O=c1/c(=C/c2ccco2)sc2n1CN(c1cccc(Br)c1)CN=2 | 56 | 6 | 1 | -19 | 1 | x | x
COc1cccc2cc(-c3cn4ccc(C)cc4n3)c(=O)oc12 | 86* | -3 | 1 | -13 | 1 | 91* | 9
